These results are taken from ChEMBL document CHEMBL4834403, “Design and Synthesis of Novel Epigenetic Inhibitors Targeting Histone Deacetylases, DNA Methyltransferase 1, and Lysine Methyltransferase G9a with In Vivo Efficacy in Multiple Myeloma” (J Med Chem, 2021).

Broadly, the IC50 is the point on the concentration scale where inhibition reaches its midpoint. Read a low IC50 as greater potency in that assay. In general, CL/F refers to the apparent clearance, not corrected for the fraction that reaches the circulation. One may read the half-life as the time in which the quantity being followed falls by half. Low readings indicate rapid decline, high ones slow decline.

Data set [1] in a line: Toxicity in mouse assessed as mouse death at 5 mg/kg, ip after 15 mins. Format: organism-based. The following applies: in vivo, 0.25 h. The gist of the method: (§1)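 Observation made during a preliminary pharmacokinetic study with i.p. dosing, n = 5 mice per dose level, with blood extraction after administration.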
Data set [2] in a line: Toxicity in mouse assessed as mouse death at 10 mg/kg, ip after 10 mins. Format: organism-based. The following applies: in vivo. Put shortly: as §1
For data set [3], the target named is T1, Protein deacetylase HDAC6 (Homo sapiens, UniProt Q9UBN7).
T1 sequence (Q9UBN7 whole entry): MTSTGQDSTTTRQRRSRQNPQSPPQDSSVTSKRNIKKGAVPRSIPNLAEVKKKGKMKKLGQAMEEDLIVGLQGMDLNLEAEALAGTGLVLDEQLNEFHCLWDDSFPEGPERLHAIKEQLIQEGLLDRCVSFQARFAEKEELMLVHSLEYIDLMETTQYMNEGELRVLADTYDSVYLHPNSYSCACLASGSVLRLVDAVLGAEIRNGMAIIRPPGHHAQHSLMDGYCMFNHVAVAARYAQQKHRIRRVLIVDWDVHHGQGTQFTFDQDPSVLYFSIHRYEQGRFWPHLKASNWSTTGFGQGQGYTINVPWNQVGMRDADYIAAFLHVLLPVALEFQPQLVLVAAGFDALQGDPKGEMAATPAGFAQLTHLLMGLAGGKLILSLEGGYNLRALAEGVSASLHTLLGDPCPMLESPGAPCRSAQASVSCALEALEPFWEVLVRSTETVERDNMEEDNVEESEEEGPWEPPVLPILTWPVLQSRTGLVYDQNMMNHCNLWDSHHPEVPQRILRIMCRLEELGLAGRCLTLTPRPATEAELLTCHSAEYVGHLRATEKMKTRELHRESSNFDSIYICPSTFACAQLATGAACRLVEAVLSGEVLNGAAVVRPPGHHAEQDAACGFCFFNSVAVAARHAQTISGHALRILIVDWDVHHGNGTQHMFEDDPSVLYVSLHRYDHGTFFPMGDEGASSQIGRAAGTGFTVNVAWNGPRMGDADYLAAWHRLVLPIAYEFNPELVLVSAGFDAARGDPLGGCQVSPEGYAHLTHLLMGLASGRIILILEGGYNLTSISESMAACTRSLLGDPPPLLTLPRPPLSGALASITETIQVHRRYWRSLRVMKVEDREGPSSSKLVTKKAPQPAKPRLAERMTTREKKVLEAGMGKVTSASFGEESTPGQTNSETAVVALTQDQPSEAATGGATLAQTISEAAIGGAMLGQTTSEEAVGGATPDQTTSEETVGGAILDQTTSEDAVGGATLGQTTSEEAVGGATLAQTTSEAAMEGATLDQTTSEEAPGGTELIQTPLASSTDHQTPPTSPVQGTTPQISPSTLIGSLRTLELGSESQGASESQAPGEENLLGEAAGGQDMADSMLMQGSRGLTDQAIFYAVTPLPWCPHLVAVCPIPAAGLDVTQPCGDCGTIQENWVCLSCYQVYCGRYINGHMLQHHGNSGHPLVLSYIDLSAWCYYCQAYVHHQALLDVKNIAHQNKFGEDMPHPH
Description: Inhibition of full length human N-terminal GST-tagged HDAC6 using fluorogenic acetylated peptide as substrate incubated for 30 mins by fluorescence plate reader assay.

A short description of data set [4]: Apparent oral clearance in BALB/c RAG2-/- gammaC-/- mouse at 10 mg/kg, ip using 80% saline 10% Tween20 and 10% DMSO formulation measured up to 24 hrs by UPLC-triple quadrupole MS analysis. Format: ADME, organism-based. The following applies: in vivo.
Data set [5] in a line: Apparent volume of distribution during terminal phase in BALB/c RAG2-/- gammaC-/- mouse at 10 mg/kg, ip using 80% saline 10% Tween20 and 10% DMSO formulation measured up to 24 hrs by UPLC-triple quadrupole MS analysis. The note with it: in vivo, read-out: Vz/F. It is filed as ADME, organism-based.
For data set [6], the system named is MM1.S. The data set can be described thus: Antitumor activity against human MM1.S cells xenografted in BALB/c RAG2-/- gammaC-/- mouse assessed as reduction in tumor volume at 10 mg/kg, ip administered for 5 consecutive days followed by 2 days rest and measured after 35 days (reference value: 3836 +/- 1696 mm3). The following applies: time 35 day. It is filed as functional. In general terms: Xenograft models place foreign cells or tissue in a host animal.

Data set [7] is described as follows: Half life in BALB/c RAG2-/- gammaC-/- mouse at 10 mg/kg, ip using 80% saline 10% Tween20 and 10% DMSO formulation measured up to 24 hrs by UPLC-triple quadrupole MS analysis. It is filed as ADME, organism-based. The following applies: in vivo.

On to `COc1cc2c(NCC3CCN(c4ncc(C(=O)NO)cn4)CC3)cc(-c3ccc(C)o3)nc2cc1OCCCN1CCCC1`, for which the Activity result in data set [1] and in data set [2] was “Toxic” each time. In data set [3], the IC50 came to 152 nM.

In the case of `COc1cc2nc(-c3ccc(C)o3)cc(NCC3CCN(c4ncc(C(=O)NO)cn4)CC3)c2cc1OC`, the CL/F in data set [4] is 8.83 mL/min. Further, the Vd/F in data set [5] amounted to 6.56 L. Besides, in data set [6], the Activity is 1788 mm3. Further, the half-life in data set [7] is 508 min.
